Experiment [1] has as its target T1, Cannabinoid receptor 2 (Homo sapiens, UniProt P34972). In words: Agonist activity at N-terminal Flag epitope tagged CB2 (unknown origin) expressed in HTLA cells assessed as increase of beta-arrestin recruitment by Tango assay. It is filed as cell-based. Summed up:
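β-arrestin Tango assay: HTLA cells transfected overnight with GPCR tango constructs, plated at 15,000 cells/well in DMEM with 1% dFBS, recovered ≥6 h. Drugs in Tango buffer (20 mM HEPES, 1x HBSS, pH 7.40) added overnight, full concentration-response (maximum 30 µM). BrightGlo reagent, 20 min room temperature in dark, luminescence read.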
(In general: Recruitment of arrestin is a read-out of receptor activation apart from second messengers.)

For the next experiment, the species on record is Homo sapiens. In words: Selectivity index, ratio of Ki for recombinant human CB1R expressed in HEK293 cell membranes to Ki for recombinant human CB2R expressed in HEK293 cell membranes. It is filed as cell-based.
Experiment [2] deals with T2, Cannabinoid receptor 1 (Homo sapiens, UniProt P21554). In words: Antagonist activity at N-terminal Flag epitope tagged CB1 (unknown origin) expressed in HTLA cells assessed as decrease in CP55940-induced beta-arrestin recruitment pretreated with non-selective cannabinoid receptor agonist CP55940 for 30 mins and measured after 20 mins by Tango assay. It is filed as cell-based.
T2 sequence (P21554 whole entry): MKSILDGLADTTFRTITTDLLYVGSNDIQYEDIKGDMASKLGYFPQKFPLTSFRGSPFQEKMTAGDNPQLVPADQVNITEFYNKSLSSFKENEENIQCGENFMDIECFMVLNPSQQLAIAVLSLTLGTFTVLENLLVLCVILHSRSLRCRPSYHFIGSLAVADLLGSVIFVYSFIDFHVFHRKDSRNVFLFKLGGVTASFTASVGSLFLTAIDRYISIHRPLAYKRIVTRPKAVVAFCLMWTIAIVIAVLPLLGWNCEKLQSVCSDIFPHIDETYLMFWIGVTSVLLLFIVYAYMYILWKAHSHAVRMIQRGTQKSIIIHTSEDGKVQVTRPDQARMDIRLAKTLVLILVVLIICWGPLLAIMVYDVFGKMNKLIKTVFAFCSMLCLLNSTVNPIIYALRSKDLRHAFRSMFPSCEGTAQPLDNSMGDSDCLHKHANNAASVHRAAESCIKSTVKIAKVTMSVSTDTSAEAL

The target in experiment [3] is T1, Cannabinoid receptor 2. In words: Antagonist activity at N-terminal Flag epitope tagged CB2 (unknown origin) expressed in HTLA cells assessed as decrease in CP55940-induced beta-arrestin recruitment pretreated with non-selective cannabinoid receptor agonist CP55940 for 30 mins and measured after 20 mins by Tango assay. It is filed as cell-based.
The target of experiment [4] is T2, Cannabinoid receptor 1. In words: Agonist activity at N-terminal Flag epitope tagged CB1 (unknown origin) expressed in HTLA cells assessed as increase of beta-arrestin recruitment by Tango assay. It is filed as cell-based. Summed up: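 HTLA cells transfected overnight with GPCR Tango constructs, plated at 15,000 cells/well in DMEM with 1% dFBS and allowed to recover at least 6 h. Compounds in Tango buffer (20 mM HEPES, 1x HBSS, pH 7.40) added overnight, full concentration-response up to 30 µM against CP-55,940 as reference agonist. BrightGlo reagent added for 20 min at room temperature in the dark, then luminescence read.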

Experiment [5] has as its target T1, Cannabinoid receptor 2. In words: Agonist activity at recombinant human CB2R expressed in CHOK1 cells assessed as inhibition of NKH477-stimulated intracellular cAMP levels after 30 mins by chemiluminescent detection based cAMP Hunter assay. It is filed as functional, cell-based. Summed up: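 CHO-K1 cells overexpressing human CB2R, plated 30,000 cells/well, overnight 37 °C, 5% CO2. Compound dose-responses incubated 30 min at 37 °C with NKH-477 (25 µM) to stimulate adenylate cyclase. Enzyme fragment complementation chemiluminescence read. Normalised to NKH-477 alone as 100%; mean ± SEM of three independent experiments in triplicate.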
On the technique in general: Changes in cAMP serve as a functional read-out for many G protein-coupled receptors.

The target in experiment [6] is T1, Cannabinoid receptor 2. In words: Displacement of [3H]CP55940 from recombinant human CB2R expressed in HEK293 cell membranes at 10 uM incubated for 90 mins relative to control. For orientation: Displacement assays read how much labelled ligand stays bound in the presence of the test substance.
For experiment [7], the target named is T2, Cannabinoid receptor 1. In words: Displacement of [3H]CP55940 from recombinant human CB1R expressed in HEK293 cell membranes at 10 uM incubated for 90 mins relative to control.
For experiment [8], the system named is Mus musculus. In words: Anti-inflammatory activity in Swiss albino mouse model of DSS-induced acute colitis as IL1beta level in colon tissue at 10 mg/kg, ip administrated for 7 days by ELISA (reference value: 140.9 +/- 8.551 pg/mg). It is filed as functional.
Experiment [9] relates to Mus musculus. In words: Anti-colitis activity in Swiss albino mouse model of DSS-induced acute colitis assessed as reduction in DSS-induced desquamation in lining of mucosal epithelium in colon tissue at 10 mg/kg, ip administrated for 7 days by H and E staining based light microscopic method. In kind it is functional, organism-based. Summed up:
(§1)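 DSS colitis (3% DSS, 7 days) in male Swiss albino mice with daily ip 10 mg/kg in 4% DMSO/2% tween/saline. Distal colon fixed in 10% formol saline 24 h, paraffin-embedded, 4 µm sections, H&E, light microscopy scored for epithelial ulceration/desquamation, mucosal and submucosal infiltration, submucosal oedema, haemorrhage, lymphoid hyperplasia.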

The subject of experiment [10] is Mus musculus. In words: Anti-colitis activity in Swiss albino mouse model of DSS-induced acute colitis assessed as reduction in DSS-induced ulceration in distal part of colon at 10 mg/kg, ip administrated for 7 days by H and E staining based light microscopic method. In kind it is functional, organism-based. Summed up:
as §1

For experiment [11], the system named is Mus musculus. In words: Anti-colitis activity in Swiss albino mouse model of DSS-induced acute colitis assessed as colon length at 10 mg/kg, ip administrated for 7 days (reference value: 7.314 +/- 0.1143 cm). It is filed as functional.
Experiment [12] relates to Mus musculus. In words: Anti-colitis activity in Swiss albino mouse model of DSS-induced acute colitis assessed as reduction in DSS-induced haemorrhage in colon at 10 mg/kg, ip administrated for 7 days by H and E staining based light microscopic method. It is filed as functional, organism-based. Summed up:
as §1

Experiment [13] relates to Mus musculus. In words: Anti-colitis activity in Swiss albino mouse model of DSS-induced acute colitis assessed as reduction in DSS-induced lymphoid hyperplasia in the sub-musoca in colon at 10 mg/kg, ip administrated for 7 days by H and E staining based light microscopic method. It is filed as functional, organism-based. Summed up: as §1
Experiment [14] relates to Mus musculus. In words: Anti-colitis activity in Swiss albino mouse model of DSS-induced acute colitis assessed as reduction in DSS-induced oedema in colon at 10 mg/kg, ip administrated for 7 days by H and E staining based light microscopic method. In kind it is functional, organism-based. Summed up: as §1
For experiment [15], the system named is Mus musculus. In words: Anti-colitis activity in Swiss albino mouse model of DSS-induced acute colitis assessed as reduction in DSS-induced inflammatory cells infiltration in the submucosa in colon at 10 mg/kg, ip administrated for 7 days by H and E staining based light microscopic method. It is filed as functional, organism-based. Summed up:
as §1

Experiment [16] concerns Mus musculus. In words: Anti-inflammatory activity in Swiss albino mouse model of DSS-induced acute colitis as TNFalpha level in colon tissue at 10 mg/kg, ip administrated for 7 days by ELISA (reference value: 102.4 +/- 5.043 pg/mg). It is filed as functional.
Experiment [17] relates to Mus musculus. In words: Anti-colitis activity in Swiss albino mouse model of DSS-induced acute colitis assessed as disease activity index at 10 mg/kg, ip administrated for 7 days (reference value: 7.143 +/- 1.29). In kind it is functional.

Activity calls are given as the source filed them. The calls are words filed in the database; no cut-off is given here.

T1 sequence (P34972 whole entry): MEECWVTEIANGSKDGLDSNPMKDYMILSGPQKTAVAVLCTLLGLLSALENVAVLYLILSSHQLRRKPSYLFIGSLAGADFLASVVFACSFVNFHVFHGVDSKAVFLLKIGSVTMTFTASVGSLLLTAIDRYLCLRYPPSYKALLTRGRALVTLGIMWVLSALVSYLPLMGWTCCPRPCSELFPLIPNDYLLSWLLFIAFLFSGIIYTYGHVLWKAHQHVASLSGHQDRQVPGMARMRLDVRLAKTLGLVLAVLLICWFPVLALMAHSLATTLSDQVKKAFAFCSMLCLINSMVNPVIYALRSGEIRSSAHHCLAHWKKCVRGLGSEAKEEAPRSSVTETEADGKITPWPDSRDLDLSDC

As usually defined, the EC50 is the concentration that produces a half-maximal response. With `CCCCCn1/c(=N/C(=O)c2cccc3ccccc23)sc2ccccc21`, the EC50 on Cannabinoid receptor 2 [1] is 12.9 nM; on Cannabinoid receptor 1 [2], greater than 30000 nM; on Cannabinoid receptor 2 [3], greater than 30000 nM; at Cannabinoid receptor 1 [4], 126 nM; at Cannabinoid receptor 2 [5], 68 nM. The Ratio Ki in the experiment filed under Homo sapiens was 22.2. In addition, the outcome on Cannabinoid receptor 2 [6] and on Cannabinoid receptor 1 [7] was Active.
Regarding `CCCCCn1/c(=N/C(=O)c2cccc(C(F)(F)F)c2)sc2ccccc21`, the Activity came to 102.4 pg/mg in the experiment with Mus musculus [8], 6.729 cm in the experiment with Mus musculus [11] and 58.71 pg/mg in the experiment on Mus musculus [16]. The result in the experiment with Mus musculus [9], with Mus musculus [10], with Mus musculus [12], in the experiment with Mus musculus [13], with Mus musculus [14] and on Cannabinoid receptor 2 [6] was Active. Further, at Cannabinoid receptor 1 [7], the outcome was Active. Also, the EC50 is 129 nM on Cannabinoid receptor 2 [1]; greater than 30000 nM on Cannabinoid receptor 1 [2]; greater than 30000 nM at Cannabinoid receptor 2 [3]; greater than 30000 nM on Cannabinoid receptor 1 [4]; 306 nM on Cannabinoid receptor 2 [5]. For the same compound, the Ratio Ki in the experiment filed under Homo sapiens worked out at 429. Moreover, the result with Mus musculus [15] was inactive. Further, the Activity_index in the experiment with Mus musculus [17] turned out to be 3.286.
As to `Cc1nc(-c2ccccc2)sc1C(=O)NC12CC3CC(CC(C3)C1)C2`, the EC50 on Cannabinoid receptor 2 [1], on Cannabinoid receptor 1 [2], on Cannabinoid receptor 2 [3] and at Cannabinoid receptor 1 [4] was greater than 30000 nM in each case. The Ratio Ki in the experiment listed under Homo sapiens is greater than 22. Also, the result on Cannabinoid receptor 2 [6] and at Cannabinoid receptor 1 [7] was Active.
Regarding `CCCCCn1/c(=N\C(=O)C23CC4CC(CC(C4)C2)C3)sc2ccccc21`, the EC50 at Cannabinoid receptor 2 [1] was 26.3 nM; on Cannabinoid receptor 1 [2], greater than 30000 nM; at Cannabinoid receptor 2 [3], greater than 30000 nM; on Cannabinoid receptor 1 [4], 1620 nM; on Cannabinoid receptor 2 [5], 57 nM. The Ratio Ki in the experiment listed under Homo sapiens was 120. Moreover, the outcome at Cannabinoid receptor 2 [6] and on Cannabinoid receptor 1 [7] was Active.

For the origin of these results see ChEMBL document CHEMBL4364306, “Structure-activity relationships of thiazole and benzothiazole derivatives as selective cannabinoid CB2 agonists with in vivo anti-inflammatory properties” (Eur J Med Chem, 2019).
